Values after ≈ are worked out from the molar mass of the structure shown. Values joined by “and” are separate entries in the source; they are usually repeats but may differ in a detail not shown here. Equal values may be shown once.
How the values were obtained:
[1] = tested on: hyaluronan synthase activity; details: plasma membrane preparations containing hyaluronan synthase activity; ref Nakamura et al. 1997; cited from earlier work
[2] = mice fed with 5% chow, averaged over 24 h; ref Kuipers et al. 2016; cited from earlier work
[3] = tested on: Hyal1; assay: qPCR relative expression of Hyal1 in NIH3T3 cells; format: cell-based, mouse
Outline: (§1)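 Total RNA isolated with TRI reagent; concentration and quality checked by spectrophotometry and electrophoresis. Target mRNA quantified by SYBR Green real-time qPCR and normalized to GAPDH mRNA. Values are mean ± SD of three technical replicates.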

[4] = tested on: endothelial cells; details: 0.6 μM, ref Nagy et al. 2010; cited from earlier work
[5] = tested on: CCl4 induced liver fibrosis; assay: CCl4-induced liver fibrosis in mice; format: in vivo; details: for Blood parameters, compound alone vs control group: mice treated by compound only, 600 mg/kg daily; for Hepatotoxicity of compound alone (AST/ALT): mice, daily dose of 600 mg/kg per os
[6] = tested on: Hyal2; assay: qPCR relative expression of Hyal2 in NIH3T3 cells; format: cell-based, mouse
Outline: as §1

[7] = tested on: CCl4 induced liver fibrosis; details: CCl4 treated animals; ref Andreichenko et al. 2019; cited from earlier work
[8] = tested on: A2058 melanoma cells, MCF-7 and MDA-MB-361 breast, SKOV-3 ovarian and UT-SCC118 squamous carcinoma cells; details: incubation with 4MU; ref Kultti et al. 2009; cited from earlier work
[9] = tested on: NIH3T3 cells; assay: Microscopic evaluation; format: cell-based, mouse; details: 10 μM, 3 days, HABP staining, vs DMSO control
Outline: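 NIH3T3 seeded at 2 × 10^4 cells/well; next day fresh medium with 10 μM test compound, 3 days. Fixed 10 min in 10% buffered formalin, avidin-biotin blocked, biotinylated HABP overnight at 4°C, then streptavidin-Alexa 488, Hoechst and phalloidin. Confocal 40× 5 × 5 mosaics; HA-positive area as % of total cell area. Three wells. Controls: 0.05% DMSO; hyaluronidase digest of untreated cells (1 mg/mL, 30 min, 37°C).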

[10] = tested on: HAS3; assay: qPCR relative expression of HAS3 in NIH3T3 cells; format: cell-based, mouse
Outline: as §1

[11] = tested on: NIH3T3 cells; assay: Cell population doubling time; format: cell-based, mouse; details: 72 h; for Doubling time: control 21 h
[12] = tested on: B16F10 cells; details: 30 μM, ref Nagy et al. 2019; cited from earlier work
[13] = tested on: HAS2; assay: qPCR relative expression of HAS2 in NIH3T3 cells; format: cell-based, mouse
Outline: as §1

[14] = tested on: NIH3T3 cells; assay: MTT cell viability assay; format: cell-based, mouse; details: proliferating NIH3T3 cells, 3 days incubation
Outline: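 Proliferating NIH3T3 fibroblasts exposed for 3 days to rising test compound concentrations. MTT (5 mg/mL in PBS, 10 μL per 100 μL medium) incubated 3 h at 37°C, 5% CO2. Plates centrifuged, medium removed, formazan dissolved in DMSO, absorbance read at 570 nm. n = 3.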

[15] = tested on: NIH3T3 cells; assay: Inhibition of hyaluronan secreted in NIH3T3 cell culture media; format: cell-based, mouse; details: for Effect on hyaluronan production (in words): NIH3T3 HA production assay; for IC50: Mus musculus, NIH3T3, 72 h, read-out: IC50 for inhibition of hyaluronan deposition in cell culture media
[16] = tested on: human pancreatic cancer cell (KP1-NL); details: fixed concentration 10 μM; ref Morohashi et al. 2006; cited from earlier work
[17] = tested on: Drosophila mutEt15 (I1056F/M); details: Drosophila line with CRISPR/Cas9 point mutation I1056F/M; ref Douris et al. 2016; cited from earlier work
[18] = tested on: Drosophila WT; details: wild-type Drosophila; ref Douris et al. 2016; cited from earlier work
[19] = tested on: zebrafish embryos; details: ref Park et al. 2019; cited from earlier work

Cc1cc(=O)oc2cc(O)ccc12 [Compound 4MU, 7-hydroxy-4-methylchromen-2-one]
HA synthesis in cell-free assay (in words) [1]: did not inhibit HA synthesis | Effective plasma concentration [2]: 0.89 ± 0.51 μg/mL and 5.1 ± 2.9 μM | IC50 ([3]; Mus musculus, NIH3T3, read-out: Upregulated Hyal1 expression with IC50): ~250 µM | Reduction of hyaluronan secretion [4]: 30% | Plasma HA ([5]; CCl4-treated mice, 600 mg/kg daily per os): reduced plasma HA to near the control levels | Blood parameters, compound alone vs control group [5]: did not find any significant differences | Hepatotoxicity of compound alone (AST/ALT) [5]: no hepatotoxicity | Hyal2 expression not affected at concentrations up to [6]: > 1 mM | Collagen deposition in the liver [7]: prevented collagen deposition | Depletion of UDP-GlcUA levels [8]: 38–95% | Decrease of the percentage of HA-positive area [9]: at least 3 times | Activated HAS3 expression at concentration over [10]: over 500 μM | Doubling time ([11]; 250 μM): 38 h | Concentration from/over which doubling time increased [11]: ≥ 60 µM | HA production inhibition [12]: 50% | IC50 ([13]; Mus musculus, NIH3T3, read-out: IC50 for inhibition of HAS2 expression): ~250 µM

Cc1cc(=O)oc2c(C)c3c(cc12)C(=O)CC1(CCCCC1)O3 [Compound IX, 6′,10′-dimethyl-3′H-spiro[cyclohexane-1,2′-pyrano[3,2-g]chromene]-4′,8′-dione]
Did not affect cell viability at concentrations up to [14]: > 1 mM | Not toxic in concentrations up to (MTT) [14]: > 0.5 mM | Doubling time ([11]; all tested concentrations): 16.5 h | Effect on hyaluronan production (in words) [15]: completely abrogated inhibition of hyaluronan production

CC(=O)c1cc2c(-c3ccccc3)cc(=O)oc2c(C)c1O [Compound V, 6-acetyl-7-hydroxy-8-methyl-4-phenyl-2H-chromen-2-one]
Toxicity at concentrations higher than (MTT) [14]: higher than 125 μM | Concentration from/over which doubling time increased [11]: ≥ 125 µM

Cc1c2c(cc3c(-c4ccccc4)cc(=O)oc13)C(=O)CC1(CCCCC1)O2 [Compound VI, 10′-methyl-6′-phenyl-3′H-spiro[cyclohexane-1,2′-pyrano[3,2-g]chromene]-4′,8′-dione]
Did not affect cell viability at concentrations up to [14]: > 1 mM | Not toxic in concentrations up to (MTT) [14]: > 0.5 mM | Effect on hyaluronan production (in words) [15]: completely abrogated inhibition of hyaluronan production

Cc1c2c(cc3c(-c4ccccc4)cc(=O)oc13)C(=O)CC1(CCNCC1)O2 [Compound VII, 10′-methyl-6′-phenyl-3′H-spiro[piperidine-4,2′-pyrano[3,2-g]chromene]-4′,8′-dione]
Decrease of the percentage of HA-positive area [9]: at least 3 times | Concentration from/over which doubling time increased [11]: over 10 μM

COc1ccc2c(C)cc(=O)oc2c1 [II, 7-methoxy-4-methyl coumarin]
Inhibitory activity on HA production (in words) [16]: inactive

CCN(CC)Cc1cc2c(-c3ccccc3)cc(=O)oc2c(C)c1O [IV, 6-((diethylamino)methyl)-7-hydroxy-8-methyl-4-phenyl-2H-chromen-2-one]
Concentration from/over which doubling time increased [11]: ≥ 500 µM

CC(=O)c1cc2c(C)cc(=O)oc2c(C)c1O [VIII, 6-acetyl-7-hydroxy-4,8-dimethyl-2H-chromen-2-one]
Toxicity at concentrations higher than (MTT) [14]: > 60 µM | Decrease of the percentage of HA-positive area [9]: at least 3 times | Concentration from/over which doubling time increased [11]: > 50 µM

CC(C)N1C(=O)N(c2ccccc2)CSC1=NC(C)(C)C [buprofezin, 2-(tert-butylimino)-5-phenyl-3-(propan-2-yl)-1,3,5-thiadiazinan-4-one]
LC50 mutEt15 [17]: > 1000 µg/mL | Not toxic in concentrations up to (MTT) [14]: > 1 mM | LC50 WT [18]: 53.2 µg/mL (≈ 174 µM) | IC50 [15]: 1.24 ± 0.87 µM

O=C(NC(=O)c1c(F)cccc1F)Nc1ccc(Cl)cc1 [diflubenzuron]
LC50 mutEt15 [17]: > 5000 µg/mL | LC50 WT [18]: 0.322 µg/mL (≈ 1.04 µM)

CCOc1cc(C(C)(C)C)ccc1C1COC(c2c(F)cccc2F)=N1 (centres unmarked) [etoxazole, 4-(4-tert-butyl-2-ethoxyphenyl)-2-(2,6-difluorophenyl)-4,5-dihydro-1,3-oxazole]
Effect on cardiovascular development (in words) [19]: inhibits cardiovascular development | Hyal1 level (in words) ([3]; NIH3T3 cells, all tested concentrations): significantly dropped | αSMA level in liver homogenate (western blot) ([5]; CCl4-treated mice, 600 mg/kg daily per os, n = 5): significant reduction | Plasma HA ([5]; CCl4-treated mice, 600 mg/kg daily per os, 600 mg/kg): reduced plasma HA to near the control levels | Plasma HA ([5]; CCl4-treated mice, 600 mg/kg daily per os, listed as Etoxazole, 600 mg/kg): reduced HA production | Blood parameters, compound alone vs control group [5]: did not find any significant differences | Hepatotoxicity of compound alone (AST/ALT) [5]: no hepatotoxicity | Level of Hyal2 (in words) [6]: not affected | Not toxic in concentrations up to (MTT) [14]: > 1 mM | Inhibited HAS3 expression at concentrations higher than [10]: higher than 250 μM | IC50 [15]: 4.21 ± 3.82 µM | Upregulation of HAS2 expression ([13]; NIH3T3 cells, 120 μM): ~1.5 times | Suppression of HAS2 expression ([13]; NIH3T3 cells, doses higher than 120 μM): up to 80%

O=C(NC(=O)c1c(F)cccc1F)Nc1cc(Cl)c(OC(F)(F)C(F)C(F)(F)F)cc1Cl (centres unmarked) [lufenuron]
LC50 mutEt15 [17]: 16.659 µg/mL (≈ 32.6 µM) | LC50 WT [18]: 0.148 µg/mL (≈ 0.29 µM)

C[C@@H]([C@H](N)C(=O)N[C@H](C(=O)O)[C@H]1O[C@@H](n2ccc(=O)[nH]c2=O)[C@H](O)[C@@H]1O)[C@H](O)c1ccc(O)cn1 [nikkomycin]
Effect on hyaluronan production (in words) [15]: ineffective

O=C(NC(=O)c1ccccc1Cl)Nc1ccc(OC(F)(F)F)cc1 [triflumuron, 2-chloro-N-[[4-(trifluoromethoxy)phenyl]carbamoyl] benzamide]
Not toxic in concentrations up to (MTT) [14]: > 1 mM | IC50 [15]: 1.48 ± 1.44 µM

Reference: paper PMC8434796 (Glycobiology, 2021)
